CSN inh = CSN deneddylation inhibition; Q92905; Purified CSN, SCF-Nedd8-OG deneddylation, fluorescence polarization; inhibition, % at 12.5 µM; 0.38% of 360,000 active; AID 651999;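 active = pattern-corrected inhibition above about 35%, with an unprinted fluorescence ratio check between 0.5 and 1.5, limit read from the data, passing the limit was not always enough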;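 note: 0% = enzyme with substrate and 100% = substrate without enzyme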
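test system = HEK293T-derived human Csn5 enzyme | amount = 0.24 nM Csn5 enzyme, final concentration | medium = Tris/NaCl/DTT buffer, pH 7.5 | schedule = 90 min reaction at room temperature | signal = FP | evaluation = inhibition of Csn5 cleavage, % | compound dosing = single dose of 12.5 µM compound with 0.25% DMSO | probe or stimulus = 10 nM SCFSkp2-Nedd8OG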
LANA-H2B inh = blocks KSHV LANA binding to histone H2A/H2B; 0.6% of 320,000 active; cell-free LANA-H2A/H2B peptide, fluorescence polarization; inhibition, % (no concentration beside the values); in the data active = inhibition mostly above about 10%, no sharp cut-off; inactive = mostly below about 6.7%
ZTA counter = ZTA (EBV) inhibition in EBNA-1 counter-screen. inhibition, % at 11 µM. P03206. 0.15% of 320,000 active. ZTA-DNA binding, fluorescence polarization; in the data active = inhibition above about 33%
Bfl-1 A1 inh = inhibitors of the anti-apoptotic protein A1, read as caspase activation | MEF A1-2A-BIM cells, Caspase-Glo 3/7 luminescence, 3 h; percent of clofoctol response, vehicle zero | caspase activation, % (concentration not given with the values) | 0.066% of 330,000 active;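 active = over half of replicate activation scores above 10%, or exactly half above 10 with the replicate mean above 10; inconclusive = replicate mean below 10 yet half the replicates above 10; inactive = over half of replicates below 10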
EBNA-1 inh = blocks EBNA-1 binding to DNA. 0.34% of 300,000 active. EBNA-1 DNA binding, fluorescence polarization. inhibition, % at 14.8 µM. AID 1950; in the data active = inhibition above about 28%
HNF4A DNA FP = change in binding of human HNF4 alpha to DNA. HNF4a-FITC DNA binding, fluorescence polarization, 1 h. activity change, % at 10 µM. 0.3% of 360,000 active. AID 1224865; in the data active = activity change above about 30%, passing the limit was not always enough
Target sequence (P41235 whole entry, looked up): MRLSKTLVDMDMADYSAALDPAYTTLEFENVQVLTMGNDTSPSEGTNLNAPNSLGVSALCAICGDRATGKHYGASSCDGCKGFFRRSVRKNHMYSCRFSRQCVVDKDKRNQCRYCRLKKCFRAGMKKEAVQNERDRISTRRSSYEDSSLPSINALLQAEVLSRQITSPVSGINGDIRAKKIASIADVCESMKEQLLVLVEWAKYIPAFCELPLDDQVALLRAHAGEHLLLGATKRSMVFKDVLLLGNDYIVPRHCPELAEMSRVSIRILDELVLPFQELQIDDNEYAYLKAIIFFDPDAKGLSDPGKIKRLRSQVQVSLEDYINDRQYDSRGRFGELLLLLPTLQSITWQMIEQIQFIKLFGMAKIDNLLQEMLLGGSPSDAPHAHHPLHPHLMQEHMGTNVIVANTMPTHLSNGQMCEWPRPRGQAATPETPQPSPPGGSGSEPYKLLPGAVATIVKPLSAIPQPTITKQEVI
EBNA-1 confirm = EBNA-1 (EBV) inhibition, confirmation | 35% of 830 active | AID 2292 | Recombinant EBNA-1 DBD, Cy5-DNA fluorescence polarization | shares compounds with EBNA-1 inh | inhibition, % at 14.8 µM;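 active = mean inhibition across replicates above a set limit taken from the earlier primary screen, cut at about 28% in these data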;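 note: plate controls were EBNA-1 protein with DMSO for no effect and wells lacking EBNA-1 for full effect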
ZTA DNA inh trip = ZTA (EBV) inhibition, triplicate counter-screen; shares compounds with EBNA-1 inh; Zta-ZRE DNA binding, Cy5 fluorescence polarization; inhibition, % at 11.1 µM; 830 tested, under 10 active; AID 2328;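 active = mean inhibition over triplicates above a set limit taken from the primary EBNA-1 screen, cut at about 37% in these data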;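 note: purified full length Zta protein with Cy5 labeled ZRE DNA probe; 0% = Zta with DMSO and 100% = wells lacking Zta protein; inhibitors lower polarization by freeing the labeled DNA probe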
The depositor's hits bear a star; u = inconclusive; x = not tested or not shown; + = active, no number. Compounds with a hit are over-represented: about 1.5% of the library has one in this group of screens.

SMILES	CSN inh	LANA-H2B inh	ZTA counter	Bfl-1 A1 inh	EBNA-1 inh	HNF4A DNA FP	EBNA-1 confirm	ZTA DNA inh trip
COc1ccc2cc(C(=O)NCc3ccccc3CN3CCCC3)ccc2c1	2	-2	-13	2	x	4	x	x
COc1ccccc1NC(=O)CN1CC(=O)Nc2ccccc21	-1	0	1	2	-1	-2	x	x
COc1ccccc1NC(=O)Cn1c2ccccc2c2nc3n(c(=O)c21)CCS3	2	-7	-15	1	44*	5	0	-8
O=C(Cn1c(-c2ccccc2Cl)nc2ccccc21)Nc1cccc(Cl)c1	-7	x	3	1	5	-2	x	x
Cc1ccc(NC(=O)Cn2c(=O)n(CCCC(=O)NCc3ccco3)c(=O)c3ccccc32)cc1	3	2	-5	0	38*	1	45*	-7
O=C(CSc1ccc(-c2ccccc2)nn1)c1ccccc1	0	0	-5	-4	40*	1	-12	-5
Cc1ccccc1Nc1nc(N)nc(CCl)n1	6	-3	0	1	-1	-1	x	x
O=C(N/N=C/c1sc2ccccc2c1O)c1cccc2ccccc12	83	+	21	0	-1	75*	x	x
CC(=O)c1ccc(OCC(=O)OCC(=O)c2ccc(S(=O)(=O)N3CCCCC3)cc2)cc1	-3	x	x	x	x	0	x	x
CN1C(=O)CC(C(=O)Nc2ccccc2F)SC1=Nc1ccc2c(c1)OCO2 (stereo not drawn)	1	-3	-2	1	28*	-3	50*	4
O=C(c1cc(Cl)cc(Cl)c1)N1CCC2CC1c1cc(N3CCCCC3)ccc12 (stereo not drawn)	-4	x	x	x	x	7	x	x
COc1cccc(-n2cnnc2SC(C)C(=O)NC2CCCC2)c1 (stereo not drawn)	0	1	11	0	x	3	x	x
CC(Oc1cccc(Cl)c1)C(=O)Nc1ccc(S(=O)(=O)N(C)C2CCN(C)CC2)cc1 (stereo not drawn)	3	0	-8	0	x	0	x	x
O=C(NCCc1c[nH]c2ccccc12)C(=O)Nc1ccccc1	0	-2	5	0	35*	4	2	-8
COc1ccc(Cc2nnc(NC(=O)Nc3ccccc3F)s2)cc1	-3	-3	7	2	-4	-3	x	x
CC(C)(C)c1nc(SCC(=O)Nc2ccc3c(c2)OCCO3)c2ccccc2n1	-1	4	-3	-1	46*	-1	16	3
CC1CCN(C(=O)C(=O)Nc2sc3c(c2C(N)=O)CC(C)(C)OC3)CC1	-9	4	1	0	-4	1	x	x
O=C1c2ccccc2C(=O)N1CCCCN(C(=O)c1cc2ccccc2oc1=O)c1ccc(Cl)cc1	5	1	1	-2	37*	-2	0	19
COc1ccc(N(C(=O)c2ccncc2)S(=O)(=O)c2ccccc2)cc1	1	3	15	0	3	1	x	x
CC(C)NC(=O)C(Sc1ccccc1)c1ccccc1 (stereo not drawn)	5	-5	-6	1	39*	2	1	1
O=c1c2cc(N3CCOCC3)ccc2[nH]c(=S)n1Cc1cccc(Cl)c1	1	-1	1	1	30*	-2	7	7
COC(=O)c1cc(S(=O)(=O)Nc2cccc(-c3cnco3)c2)oc1C	0	-6	-10	0	2	0	x	x
COC(=O)c1ccc2c(=O)[nH]c(CSc3nc(-c4ccc(F)cc4)cs3)nc2c1	0	0	-17	0	60*	4	34*	12
COc1ccc(Cc2nnc(NC(=O)Nc3ccccc3F)s2)cc1OC	6	4	4	u	37*	6	71*	10
Cc1nc2c3cc(F)ccc3n(Cc3ccc(F)cc3)c2s1	6	7	11	0	2	-3	x	x
SMILES	CSN inh	LANA-H2B inh	ZTA counter	Bfl-1 A1 inh	EBNA-1 inh	HNF4A DNA FP	EBNA-1 confirm	ZTA DNA inh trip
O=C(CSc1nnc2c3c4c(sc3ncn12)CCCC4)NCc1ccco1	3	1	2	0	32*	0	-1	0
C[C@H](CO)N1C[C@H](C)[C@@H](CN(C)S(=O)(=O)c2ccc(F)cc2)Oc2ccc(NC(=O)Nc3ccc(C(F)(F)F)cc3)cc2C1=O	0	-2	x	1	x	-1	x	x
Cc1ccc2nc(SC(C)C(=O)Nc3cccc([N+](=O)[O-])c3)[nH]c2c1 (stereo not drawn)	-1	0	-2	-1	-8	-2	x	x
COc1ccccc1CNC(=O)C1CCN(C(=O)N(C)C)CC1	-1	-3	31	0	78*	-1	3	3
COc1cc(NC(=O)c2ccccc2)c(OC)cc1NC(=O)Cc1ccc(C)cc1	-2	2	2	1	21	0	x	x
CN1/C(=C\C=O)C(C)(C)c2ccccc21	-1	0	-16	-1	-8	7	x	x
COc1cccc(-n2c(SCC(=O)N3CCc4ccccc43)nnc2-c2c[nH]c3ccccc23)c1	0	4	-8	0	-5	-2	x	x
S=C(NCc1ccco1)Nc1ccc(Cl)cc1	-3	-4	-8	0	31*	0	-4	0
c1cncc(CNCc2ccco2)c1	-5	-3	x	1	x	-19	x	x
C=CCn1c(SCC(=O)NC(=O)NCc2ccco2)nc2sc(CC)cc2c1=O	10	-4	10	1	28*	-3	-6	4
CCCCOc1ccc(C(=O)NNC(=O)c2cnccn2)cc1OC	0	5	x	1	x	0	x	x
COc1cc(CNC2CCCCCCC2)cc(Cl)c1OC	-1	-3	2	0	90*	6	-3	2
CCCCn1c(N)c(N(CC(C)C)C(=O)C2CCCO2)c(=O)[nH]c1=O (stereo not drawn)	-2	-1	14	0	0	0	x	x
